In the library only some 2.6% were active in any assay of this set; here they are far more common.
V1aR counter: agonists of human V1a receptor, primary screen, counter-screen for OXTR agonist project, fluorescence, CHO-V1R cells; 320,000 compounds, 0.25% hits; Vasopressin V1a receptor (Homo sapiens), P37288; Fluo-8 calcium fluorescence, agonist mode; 0% DMSO, 100% 3 nM vasopressin; activation, % at 3 µM; AID 2797, 2010;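 active = activation above the mean activation of all tested compounds plus 3 SD, per screening run, cut at about 20% in these data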;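 note: signal is peak over basal fluorescence ratio across a 100 second FLIPR read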
OX1R antag-1: antagonists of human orexin 1 receptor (OX1R). Orexin/Hypocretin receptor type 1 (Homo sapiens), O43613. OX1R-expressing cells, FRET antagonist read-out. inhibition, % at 6.6 µM. 330,000 compounds, 1.8% hits. AID 485270, 2010; in the data active = inhibition mostly above about 38%, no sharp cut-off; inactive = mostly below about 40%
OX1R antag-2: OX1R (HCRTR1) antagonists, primary screen, fluorescence, CHO/OX1R cells, Fluo-8 calcium, orexin A. Orexin/Hypocretin receptor type 1 (Homo sapiens), O43613. Fluo-8 calcium fluorescence. inhibition, % at 5 µM. 330,000 compounds, 0.43% hits;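 active = inhibition above its plate's threshold, mean inhibition of all tested compounds on the plate plus 3 SD, cut at about 37% in these data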
OXTR potentiate: human OXTR potentiators, primary screen, fluorescence, CHO-OTR cells, Fluo-8 calcium | activation, % at 3 µM | 320,000 compounds, 0.061% hits | Oxytocin receptor (Homo sapiens), P30559 | Fluo-8 calcium fluorescence, potentiator mode; 0% = oxytocin EC15, 100% = EC100;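 active = activation above that plate's cutoff, the mean activation of tested compounds plus 3 SD, cut at about 6.6% in these data, passing the limit was not always enough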
Target sequence (P30559 whole entry, looked up): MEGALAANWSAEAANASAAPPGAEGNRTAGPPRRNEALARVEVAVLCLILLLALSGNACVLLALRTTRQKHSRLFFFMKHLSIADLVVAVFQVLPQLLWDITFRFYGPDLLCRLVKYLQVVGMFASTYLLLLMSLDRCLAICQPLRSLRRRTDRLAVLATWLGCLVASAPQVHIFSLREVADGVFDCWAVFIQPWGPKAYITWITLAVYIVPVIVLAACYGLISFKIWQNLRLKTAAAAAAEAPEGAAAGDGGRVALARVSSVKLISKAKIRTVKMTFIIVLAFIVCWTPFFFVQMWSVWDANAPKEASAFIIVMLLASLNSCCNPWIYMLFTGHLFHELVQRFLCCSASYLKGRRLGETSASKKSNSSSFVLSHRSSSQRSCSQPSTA
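test system = CHO-OTR cells, human receptor | compound = single-point 3.0 µM | schedule = 6 min compound pre-incubation at room temperature, 100 s kinetic read | signal = Fluo-8 no-wash calcium dye fluorescence, excitation 470-495 nm, emission 515-575 nm | repeats = single well per compound, singlicate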
CHO parental Ca: ATP-evoked calcium signal inhibitors, parental CHO, primary screen, counter-screen for OX1R antagonist project, cell-based, fluorescence, Fluo-8 calcium dye | AID 463079, 2010 | parental CHO-K1, ATP-induced calcium, Fluo-8 fluorescence | 330,000 compounds, 0.63% hits | inhibition, % at 5.6 µM;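 active = inhibition above that plate's mean sample inhibition plus 3 SD, cut at about 26% in these data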
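Assay system – parental CHO cells · Reagent – ATP stimulus · Detection – intracellular calcium via Fluo-8 no-wash fluorescent dye · Evaluation – percent inhibition of ATP-evoked calcium rise, normalized to controls · Controls – ATP wells versus no-ATP DMSO wells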
OXTR agonist: human OXTR agonists, primary screen, fluorescence, CHO-OTR cells, Fluo-8 calcium | Oxytocin receptor (Homo sapiens), P30559 | Fluo-8 calcium fluorescence; normalized: DMSO 0%, oxytocin 100% | activation, % at 3 µM | 320,000 compounds, 0.32% hits;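 active = activation above the mean of all tested compounds plus 3 SD, cutoff set per screening run, cut at about 20% in these data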;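 note: peak over basal fluorescence ratio from a 100 s FLIPR kinetic read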
A number is an active result; n = inactive.

SMILES | V1aR counter | OX1R antag-1 | OX1R antag-2 | OXTR potentiate | CHO parental Ca | OXTR agonist
O=C(NC(=S)NNC(=O)c1ccco1)c1ccc(Br)cc1 | n | n | n | n | n | n
CCOC(=O)C1=C(CSc2nc3ccccc3s2)NC(=O)NC1c1cc(C)ccc1C (stereo not given) | n | 49 | n | n | n | n
COc1ccc(/C=C/C(=O)OCc2nc3ccccc3c(=O)[nH]2)c(OC)c1 | n | n | n | n | n | n
CSc1cccc(NC(=S)N(Cc2ccc(C)cc2)Cc2cccnc2)c1 | n | n | n | n | 46.1 | n
CCOc1cccc(-c2c(C(=O)N/N=C/c3ccncc3)nnn2-c2nonc2N)c1 | n | n | n | n | n | n
CCC1CCCCN1C(=O)COC(=O)CSc1ccc(C(N)=O)cc1[N+](=O)[O-] (stereo not given) | n | n | n | n | n | n
CCOC(=O)c1cn(CC)c2cc(Cl)c([N+](=O)[O-])cc2c1=O | n | 54.8 | n | n | n | n
C/C(=N/NC(=O)CNC(=O)COc1cccc(C)c1)c1ccc(Cl)cc1 | n | n | n | n | n | n
CCCCOCCCNc1ncnc2c1[nH]c1ccccc12 | n | 52 | n | n | 43 | n
Fc1ccccc1-c1nc(NCc2ccco2)c2ccccc2n1 | n | n | n | n | n | n
COc1ccc(S(=O)(=O)NCC(c2ccc(C)cc2)N2CCN(C)CC2)cc1 (stereo not given) | n | n | n | n | n | n
CC1(C)CC(=O)C(N=Nc2ccc(F)cc2)=C(O)C1 | n | n | n | n | n | n
Cc1c(/C=N\NC(=O)c2ccc([N+](=O)[O-])cc2)cnn1C | n | n | n | n | n | n
C=CCn1c(SCC(=O)C23CC4CC(CC(C4)C2)C3)nc(O)cc1=O | n | n | n | n | n | n
COc1cc(N2CCCC2)c(OC)cc1/C=C(/C#N)c1cccc(F)c1 | 21 | n | 46 | n | 51 | 21
Cc1cccc(NS(=O)(=O)c2nnc(NC(=O)c3ccc(Cl)cc3)s2)c1 | n | 59 | n | n | n | n
CC1CCN(C(=O)c2ncn(Cc3ccccc3)c2C(=O)N2CCC(C)CC2)CC1 | n | n | n | n | n | n
O=[n+]1cc(-c2ccccc2)n([O-])c2c1CCCCC2 | n | n | n | n | n | n
COCCCn1c(=N)c(C(=O)NC2CCCCC2)cc2c(=O)n3ccccc3nc21 | n | 76 | n | n | n | n
Cc1ccc(C(=O)OCC(=O)NC(=O)NCc2ccccc2)cc1C | n | n | n | n | n | n
Nc1c(C(=O)NCc2ccc3c(c2)OCO3)c2nc3ccccc3nc2n1CCCN1CCOCC1 | n | n | n | n | 33.5 | n
CN1CCN(C(=O)c2cc([N+](=O)[O-])cc([N+](=O)[O-])c2)CC1 | n | 63 | n | n | n | n
O=c1[nH]c(=O)c2cc([N+](=O)[O-])cc([N+](=O)[O-])c2[nH]1 | n | 52 | n | n | n | n
Cc1ccc(Nc2nc(NCc3ccco3)c3ccccc3n2)cc1 | n | n | 47 | n | 56 | n
CC(C)(C)c1ccc(Cn2cnc(-c3ccc([N+](=O)[O-])cc3)c2)cc1 | n | n | n | n | 42.3 | n
SMILES | V1aR counter | OX1R antag-1 | OX1R antag-2 | OXTR potentiate | CHO parental Ca | OXTR agonist
CCOc1ccc(NS(=O)(=O)c2ccc(C(=O)N3CCCCC3)cc2)cc1 | 28 | n | n | n | n | 24
COc1cccc(N2C(=O)C(c3ccccc3)=C(c3nc4ccccc4s3)C2NC(C)=O)c1 (stereo not given) | n | 53.0 | n | n | n | n
Cc1cc(C(C)(C)C)cc(C)c1C[n+]1ccc2ccccc2c1 | n | n | n | n | n | n
C=CC[C@H](CC(=O)N(CCO)Cc1ccccc1)C(=O)N[C@@H](COC(=O)[C@@H](CC=C)Cc1ccc(F)cc1)Cc1c[nH]c2ccccc12 | n | n | n | n | n | n
O=C(CCNC(=O)N1CCn2c1nc1ccccc12)NCc1ccccc1 | n | n | n | n | n | n
CC(=O)Nc1cccc(NC(=O)CSc2ncc(-c3ccc(Cl)cc3)n2Cc2ccco2)c1 | n | 82 | 73 | n | 61 | n
CCOC(=O)c1nn(-c2ccccc2)c(C#N)c1N | n | n | n | n | n | n
